Data set [1] relates to RAW264.7. As to the kind of experiment: Antiinflammatory activity in mouse RAW264.7 cells assessed as inhibition of LPS-induced NO production at 200 uM after 24 hrs by Griess assay. Type of data set: functional, cell-based. A general note: Nitrite, measured by Griess reagent, commonly stands in for NO production.
A further data set has as its target Acetylcholinesterase (Electrophorus electricus, UniProt O42275). As to the kind of experiment: Inhibition of electric eel AChE using acetylthiocholine iodide as substrate measured every 13 secs by Ellman's method. In general terms: Ellman's reagent forms a yellow product with free thiols.
For data set [2], the system named is RAW264.7. As to the kind of experiment: Antiinflammatory activity in mouse RAW264.7 cells assessed as inhibition of LPS-induced NO production after 24 hrs by Griess assay. Type of data set: functional, cell-based. As to conditions: RAW264.7, 24 h. In a few lines:
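LPS-stimulated RAW 264.7 mouse macrophages; compound inhibition of NO production measured, with dexamethasone as positive control. The protocol follows a previously described method.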

Data set [3] deals with RAW264.7. The data set can be described thus: Cytotoxicity against mouse RAW264.7 cells at 200 uM. Format: cell-based. As to conditions: raw264.7, 200 µM.

The source made the active and inactive calls. The rule behind the calls is not given here.

Acetylcholinesterase, sequence (O42275 whole entry): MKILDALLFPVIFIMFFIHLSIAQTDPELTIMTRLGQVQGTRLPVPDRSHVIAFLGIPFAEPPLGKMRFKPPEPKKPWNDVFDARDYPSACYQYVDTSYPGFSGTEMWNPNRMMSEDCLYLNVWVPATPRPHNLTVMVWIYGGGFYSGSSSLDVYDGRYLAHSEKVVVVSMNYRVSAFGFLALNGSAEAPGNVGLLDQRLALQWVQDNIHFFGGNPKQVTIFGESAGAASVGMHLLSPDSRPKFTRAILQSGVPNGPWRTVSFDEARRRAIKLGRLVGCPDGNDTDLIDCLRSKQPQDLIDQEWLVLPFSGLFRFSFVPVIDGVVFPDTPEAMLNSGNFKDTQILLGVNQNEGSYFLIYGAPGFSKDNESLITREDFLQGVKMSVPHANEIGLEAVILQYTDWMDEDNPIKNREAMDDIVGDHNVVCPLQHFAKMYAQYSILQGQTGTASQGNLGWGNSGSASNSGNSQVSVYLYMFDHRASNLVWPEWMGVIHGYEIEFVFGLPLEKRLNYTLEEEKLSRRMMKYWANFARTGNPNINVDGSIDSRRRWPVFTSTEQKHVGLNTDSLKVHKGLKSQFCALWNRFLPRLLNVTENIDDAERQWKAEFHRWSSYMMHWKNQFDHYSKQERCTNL

For `CC[C@H](C)CN1Cc2cc3c(cc2[C@@]24C=C[C@@H](OC)C[C@@H]2N(C)C(=O)[C@@H]14)OCO3`, in the data set on RAW264.7 [1], the inhibition result is “inactive”. Take `CO[C@@H]1C=C[C@@]23c4cc5c(cc4C[N+]([O-])(CCc4ccc(O)cc4)[C@@H]2C(=O)N(C)[C@H]3C1)OCO5` (stereo partly drawn): the IC50 (commonly the concentration at which inhibition is half-maximal) against Acetylcholinesterase was 75.3 µM; in the data set with RAW264.7 [2], 7.5 µM. Further, in the data set with RAW264.7 [3], the Activity result was “Non-Toxic”.

Turning to `CO[C@@H]1C=C[C@@]23c4cc5c(cc4CN(C)[C@@H]2C(=O)N(C)[C@H]3C1)OCO5`, the inhibition entry in the data set on RAW264.7 [1] is “inactive”. Still for that read-out and setting: the entry for `COc1ccc2c3c1O[C@H]1C[C@@H](O)C=C[C@@]31[C@@H](O)CN(C)C2` is “inactive”. On to `CO[C@@H]1C=C[C@@]23c4cc5c(cc4CN(CCc4c[nH]c6ccccc46)[C@@H]2C(=O)N(C)[C@H]3C1)OCO5`, for which the IC50 was determined as 111 µM on Acetylcholinesterase and 18 µM with RAW264.7 [2]. For the same compound, in the data set on RAW264.7 [3], the Activity result is recorded as “Non-Toxic”. Regarding `COc1ccc2c3c1O[C@H]1C[C@@H](O)C=C[C@@]31CCN(C)C2`, in the data set on RAW264.7 [1], the inhibition entry was “inactive”.

As to `COc1ccc2c3c1O[C@H]1[C@@H](O)[C@@H](O)C=C[C@@]31[C@@H](O)CN(C)C2`, in the data set with RAW264.7 [1], the inhibition result is “inactive”. The same measure, in the same setting: the entry for `CO[C@@H]1C=C[C@@]23c4cc5c(cc4CN(CCc4ccc(O)cc4)[C@@H]2C(=O)N(C)[C@H]3C1)OCO5` is “inactive”; for `CO[C@@H]1C=C[C@@]23c4cc5c(cc4C=N[C@@H]2C(=O)N(C)[C@H]3C1)OCO5` it is “inactive”. On the same count and under the same terms, the entry for `CCCCCCN1Cc2cc3c(cc2[C@@]24C=C[C@@H](OC)C[C@@H]2N(C)C(=O)[C@@H]14)OCO3` is “inactive”; for `COc1ccc2c3c1O[C@H]1C[C@@H](O)CC[C@@]31[C@@H](O)CN(C)C2` it is “inactive”. For the compound `CO[C@@H]1C=C[C@@]23c4cc5c(cc4CN(CCc4ccccc4)[C@@H]2C(=O)N(C)[C@H]3C1)OCO5`, the IC50 in the data set on RAW264.7 [2] was determined as 10.2 µM. Moreover, the Activity result with RAW264.7 [3] is given as “Non-Toxic”. For `CO[C@@H]1C=C[C@@]23c4cc5c(cc4CN(CCC(C)C)[C@@H]2C(=O)N(C)[C@H]3C1)OCO5`, the inhibition result in the data set on RAW264.7 [1] was “inactive”. Take `CO[C@@H]1C=C[C@@]2(C(=O)N(CCC(C)C)Cc3cc4c(cc32)OCO4)[C@@H](N(C)C=O)C1`: the IC50 with RAW264.7 [2] was 23.6 µM. Besides, the Activity entry in the data set on RAW264.7 [3] was “Non-Toxic”. At Acetylcholinesterase, `CN1Cc2ccc(O)c3c2[C@@]2(C=C[C@H](O)C[C@@H]2O3)[C@@H](O)C1` yielded an IC50 of 169 µM. Further, the inhibition entry in the data set with RAW264.7 [1] is “inactive”. For `CN1CC[C@@]23C=C[C@H](O)C[C@@H]2Oc2c(O)ccc(c23)C1`, the inhibition result in the data set with RAW264.7 [1] was “inactive”. The same measure, in the same setting: the entry for `CN1Cc2ccc(O)c3c2[C@@]2(CC[C@H](O)C[C@@H]2O3)[C@@H](O)C1` is “inactive”. As to `CO[C@@H]1C=C[C@@]23c4cc5c(cc4CN(CCCC(=O)O)[C@@H]2C(=O)N(C)[C@H]3C1)OCO5`, in the data set with RAW264.7 [2], the IC50 was determined as 18.8 µM. Further, the Activity result in the data set with RAW264.7 [3] is on record as “Non-Toxic”.

`CO[C@@H]1C=C[C@@]2(C(=O)N(C)Cc3cc4c(cc32)OCO4)[C@@H](N(C)C=O)C1`: the inhibition entry with RAW264.7 [1] is “inactive”. On the same count and under the same terms, next, `CN1CC[C@@]23CC[C@H](O)C[C@@H]2Oc2c(O)ccc(c23)C1`: “inactive”. `CO[C@@H]1C=C[C@@]23c4cc5c(cc4C[N+]([O-])(CCC(C)C)[C@@H]2C(=O)N(C)[C@H]3C1)OCO5` (stereo partly drawn) yielded an IC50 against Acetylcholinesterase of 57.3 µM. In addition, the inhibition result with RAW264.7 [1] is “inactive”. For `COc1ccc2c3c1O[C@H]1C[C@@H](O)CC[C@@]31CCN(C)C2`, in the data set on RAW264.7 [1], the inhibition result is “inactive”. Still for that read-out and setting: next, `COc1ccc2c3c1O[C@H]1C[C@@H](O)C=C[C@@]31[C@@H](O)C[N+](C)([O-])C2` (stereo partly drawn): “inactive”; `COc1ccc2c3c1O[C@H]1C[C@@H](O)CC[C@@]31[C@@H](O)C[N+](C)([O-])C2` (stereo partly drawn): “inactive”.

Source of the values: ChEMBL document CHEMBL4477162, “Galanthamine, Plicamine, and Secoplicamine Alkaloids from Zephyranthes candida and Their Anti-acetylcholinesterase and Anti-inflammatory Activities” (J Nat Prod, 2016).
